Assay results from paper PMC5955769 (ACS chemical neuroscience, 2018).

What was measured:
[1] = tested on: Nrf2; experiment: Neh2-luc SH-SY5Y cell-based reporter; conditions: for Nrf2 activity in Neh2-luciferase reporter assay (library screen): IRSF SMART library screen
In short: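 Luciferase reporter in SH-SY5Y cells carrying the Nrf2 Neh2 fusion (Neh2-luc). It is used to find agents that directly stabilize the Nrf2 transcription factor. Run as a screen of an approved and preclinical drug library, and as concentration-response testing of selected compounds. TBHQ was the reference Nrf2 activator.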

[2] = tested on: HIF-1α; experiment: ODD-luc SH-SY5Y cell reporter; type: cell-based; conditions: SH-SY5Y cells
In short: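 HIF-1α ODD-luciferase reporter in SH-SY5Y cells, run as concentration-response testing. The PHD inhibitor FG-4592 served as the HIF-activating control.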

Row | SMILES | Nrf2 (Neh2-luc) fold activation ([1]; SH-SY5Y cells, fold increase in luminescence relative to vehicle control) | Nrf2 activity in Neh2-luciferase reporter assay (library screen) [1] | HIF-1α (ODD-luc) fold activation [2]
1 | CC1(C)CNc2ccccc21 [3,3-dimethylindoline (III)] | 1.8 fold |  | 
2 | O=C(CCCCCCC(=O)Nc1ccccc1)NO [SAHA] |  | Nrf2 hits | 
3 | CC(/C=C/C(=O)NO)=C\[C@@H](C)C(=O)c1ccc(N(C)C)cc1 [TSA] |  | Nrf2 hits | 
4 | Nc1ccccc1NC(=O)c1ccc(CNC(=O)OCc2cccnc2)cc1 [entinostat] |  | completely inactive | 
5 | O=C(/C=C/C#Cc1cccc(NS(=O)(=O)c2ccccc2)c1)NO [oxamflatin] |  | Nrf2 hits | 
6 | CC(=O)Nc1ccc(C(=O)Nc2ccccc2N)cc1 [tacedinaline] |  | inactive | 
7 | CN1CCc2c(c3ccccc3n2Cc2ccc(C(=O)NO)cc2)C1 [tubastatin] |  | Nrf2 hits | 2.4 fold
